Experimental data: ChEMBL document CHEMBL2157878, “In vitro cellular uptake and dimerization of signal transducer and activator of transcription-3 (STAT3) identify the photosensitizing and imaging-potential of isomeric photosensitizers derived from chlorophyll-a and bacteriochlorophyll-a” (J Med Chem, 2011)

How the values were obtained:
[1] = tested on: Mus musculus; experiment: Drug uptake in mouse Colon 26 cells xenografted iv dosed BALB/c mouse after 24 hrs by PET imaging; format: ADME, organism-based; settings: in vivo
How it was run: (§1)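 Colon26 tumors grown subcutaneously in BALB/c mice. ¹²⁴I-labeled photosensitizer given into the tail vein at 52–122 μCi. Under isoflurane/oxygen anesthesia, animals were scanned prone on a microPET for 30 min at 24, 48 and 72 h post-injection. Tumor uptake was estimated by region-of-interest calculations.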

[2] = tested on: Mus musculus; experiment: Drug uptake in mouse Colon 26 cells xenografted iv dosed BALB/c mouse after 48 hrs by PET imaging; format: ADME, organism-based; settings: in vivo; how it was run: as §1
[3] = tested on: Mus musculus; experiment: Drug uptake in mouse Colon 26 cells xenografted iv dosed BALB/c mouse after 72 hrs by PET imaging; format: ADME, organism-based; settings: in vivo; how it was run: as §1
[4] = tested on: Blood; experiment: Drug uptake in BALB/c mouse blood xenografted with mouse Colon 26 cells at 100 uCi administered parenterally after 24 hrs by PET analysis; format: ADME, tissue-based; settings: in vivo, other
How it was run: (§2)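 ¹²⁴I-labelled PS given by tail vein to BALB/c mice bearing Colon26 tumours (100 μCi per figure legend). Three mice per time point killed at 24, 48 and 72 h. Tumour, organs and blood weighed and counted in a γ-well counter. Uptake expressed as %ID/g.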

[5] = tested on: Muscle tissue; experiment: Drug uptake in BALB/c mouse muscle xenografted with mouse Colon 26 cells at 100 uCi administered parenterally after 24 hrs by PET analysis; format: ADME, tissue-based; settings: in vivo, other; how it was run: as §2
[6] = tested on: Spleen; experiment: Drug uptake in BALB/c mouse spleen xenografted with mouse Colon 26 cells at 100 uCi administered parenterally after 24 hrs by PET analysis; format: ADME, tissue-based; settings: in vivo, other; how it was run: as §2
[7] = tested on: Kidney; experiment: Drug uptake in BALB/c mouse kidney xenografted with mouse Colon 26 cells at 100 uCi administered parenterally after 24 hrs by PET analysis; format: ADME, tissue-based; settings: in vivo, other; how it was run: as §2
[8] = tested on: Lung; experiment: Drug uptake in BALB/c mouse lungs xenografted with mouse Colon 26 cells at 100 uCi administered parenterally after 24 hrs by PET analysis; format: ADME, tissue-based; settings: in vivo, other; how it was run: as §2
[9] = tested on: Heart; experiment: Drug uptake in BALB/c mouse heart xenografted with mouse Colon 26 cells at 100 uCi administered parenterally after 24 hrs by PET analysis; format: ADME, tissue-based; settings: in vivo, other; how it was run: as §2
[10] = tested on: Liver; experiment: Drug uptake in BALB/c mouse liver xenografted with mouse Colon 26 cells at 100 uCi administered parenterally after 24 hrs by PET analysis; format: ADME, tissue-based; settings: in vivo, other; how it was run: as §2
[11] = Drug uptake in BALB/c mouse gut xenografted with mouse Colon 26 cells at 100 uCi administered parenterally after 24 hrs by PET analysis; format: ADME, cell-based; settings: in vivo, other
[12] = tested on: Stomach; experiment: Drug uptake in BALB/c mouse stomach xenografted with mouse Colon 26 cells at 100 uCi administered parenterally after 24 hrs by PET analysis; format: ADME, tissue-based; settings: in vivo, other; how it was run: as §2
[13] = Drug uptake in mouse Colon 26 cells implanted BALB/c mouse tumor at 100 uCi administered parenterally after 24 hrs by gamma counting; format: ADME, Neoplasm; settings: in vivo, other; how it was run: as §2
[14] = tested on: Blood; experiment: Drug uptake in BALB/c mouse blood xenografted with mouse Colon 26 cells at 100 uCi administered parenterally after 48 hrs by PET analysis; format: ADME, tissue-based; settings: in vivo, other; how it was run: as §2
[15] = tested on: Muscle tissue; experiment: Drug uptake in BALB/c mouse muscle xenografted with mouse Colon 26 cells at 100 uCi administered parenterally after 48 hrs by PET analysis; format: ADME, tissue-based; settings: in vivo, other; how it was run: as §2
[16] = tested on: Spleen; experiment: Drug uptake in BALB/c mouse spleen xenografted with mouse Colon 26 cells at 100 uCi administered parenterally after 48 hrs by PET analysis; format: ADME, tissue-based; settings: in vivo; how it was run: as §2
[17] = tested on: Kidney; experiment: Drug uptake in BALB/c mouse kidney xenografted with mouse Colon 26 cells at 100 uCi administered parenterally after 48 hrs by PET analysis; format: ADME, tissue-based; settings: in vivo, other; how it was run: as §2
[18] = tested on: Lung; experiment: Drug uptake in BALB/c mouse lungs xenografted with mouse Colon 26 cells at 100 uCi administered parenterally after 48 hrs by PET analysis; format: ADME, tissue-based; settings: in vivo, other; how it was run: as §2
[19] = tested on: Heart; experiment: Drug uptake in BALB/c mouse heart xenografted with mouse Colon 26 cells at 100 uCi administered parenterally after 48 hrs by PET analysis; format: ADME, tissue-based; settings: in vivo, other; how it was run: as §2
[20] = tested on: Liver; experiment: Drug uptake in BALB/c mouse liver xenografted with mouse Colon 26 cells at 100 uCi administered parenterally after 48 hrs […]; format: ADME, tissue-based; settings: in vivo; how it was run: as §2
[21] = Drug uptake in BALB/c mouse gut xenografted with mouse Colon 26 cells at 100 uCi administered parenterally after 48 hrs by PET analysis; format: ADME, cell-based; settings: in vivo, other; how it was run: as §2
[22] = tested on: Stomach; experiment: Drug uptake in BALB/c mouse stomach xenografted with mouse Colon 26 cells at 100 uCi administered parenterally after 48 hrs by PET analysis; format: ADME, tissue-based; settings: in vivo, other; how it was run: as §2
[23] = Drug uptake in mouse Colon 26 cells implanted subcutaneously in BALB/c mouse tumor at 100 uCi administered parenterally after 48 hrs by gamma counting; format: ADME, Neoplasm; settings: in vivo, sc; how it was run: as §2
[24] = tested on: Blood; experiment: Drug uptake in BALB/c mouse blood xenografted with mouse Colon 26 cells at 100 uCi administered parenterally after 72 hrs by PET analysis; format: ADME, tissue-based; settings: in vivo, other; how it was run: as §2
[25] = tested on: Muscle tissue; experiment: Drug uptake in BALB/c mouse muscle xenografted with mouse Colon 26 cells at 100 uCi administered parenterally after 72 hrs by PET analysis; format: ADME, tissue-based; settings: in vivo, other; how it was run: as §2
[26] = tested on: Spleen; experiment: Drug uptake in BALB/c mouse spleen xenografted with mouse Colon 26 cells at 100 uCi administered parenterally after 72 hrs by PET analysis; format: ADME, tissue-based; settings: in vivo, other; how it was run: as §2
[27] = tested on: Kidney; experiment: Drug uptake in BALB/c mouse kidney xenografted with mouse Colon 26 cells at 100 uCi administered parenterally after 72 hrs by PET analysis; format: ADME, tissue-based; settings: in vivo, other; how it was run: as §2
[28] = tested on: Lung; experiment: Drug uptake in BALB/c mouse lungs xenografted with mouse Colon 26 cells at 100 uCi administered parenterally after 72 hrs by PET analysis; format: ADME, tissue-based; settings: in vivo, other; how it was run: as §2
[29] = tested on: Heart; experiment: Drug uptake in BALB/c mouse heart xenografted with mouse Colon 26 cells at 100 uCi administered parenterally after 72 hrs by PET analysis; format: ADME, tissue-based; settings: in vivo, other; how it was run: as §2
[30] = tested on: Liver; experiment: Drug uptake in BALB/c mouse liver xenografted with mouse Colon 26 cells at 100 uCi administered parenterally after 72 hrs by PET analysis; format: ADME, tissue-based; settings: in vivo, other; how it was run: as §2
[31] = Drug uptake in BALB/c mouse gut xenografted with mouse Colon 26 cells at 100 uCi administered parenterally after 72 hrs by PET analysis; format: ADME, cell-based; settings: in vivo, other; how it was run: as §2
[32] = tested on: Stomach; experiment: Drug uptake in BALB/c mouse stomach xenografted with mouse Colon 26 cells at 100 uCi administered parenterally after 72 hrs by PET analysis; format: ADME, tissue-based; settings: in vivo; how it was run: as §2
[33] = Drug uptake in mouse Colon 26 cells implanted subcutaneously in BALB/c mouse tumor at 100 uCi administered parenterally after 72 hrs by gamma counting; format: ADME, Neoplasm; settings: in vivo, sc; how it was run: as §2
[34] = tested on: Liver; experiment: Drug uptake in parenterally dosed BALB/c mouse liver xenografted with mouse Colon 26 cells after 72 hrs by PET analysis; format: ADME, organism-based; settings: in vivo
How it was run: (§3)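 Tumor-bearing BALB/c mice (Colon26, subcutaneous) received ¹²⁴I-labeled photosensitizer via the tail vein at 15–50 μCi. Three mice per time point were sacrificed at 24, 48 and 72 h. Organs were removed, weighed and counted in a γ-well counter. Uptake was expressed as %ID/g tissue.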

[35] = tested on: Spleen; experiment: Drug uptake in parenterally dosed BALB/c mouse spleen xenografted with mouse Colon 26 cells after 72 hrs by PET analysis; format: ADME, organism-based; settings: in vivo; how it was run: as §3
[36] = tested on: Intestine; experiment: Drug uptake in parenterally dosed BALB/c mouse intestine xenografted with mouse Colon 26 cells after 72 hrs by PET analysis; format: ADME, organism-based; settings: in vivo, other; how it was run: as §3

Measured: Drug uptake

CCC1=C(C)c2cc3[nH]c(cc4nc(c5c6[nH]c(cc1n2)c(C)c6C(=O)C5)C(CCC(=O)OC)[C@@H]4C)c(C)c3C(C)OCc1cccc([124I])c1 (some centres undefined)
not listed: [34] | [35] | [36]
Active: all other assays above

CCC1=C(C)c2cc3[nH]c(cc4nc(c5c6[nH]c(cc1n2)c(C)c6C(=O)C5)C(CCC(=O)O)[C@@H]4C)c(C)c3C(C)OCc1cccc([124I])c1 (some centres undefined)
Active: all assays above
